# In the library only some 2.3% were active in any assay of this set; here they are far more common.
# TRPC6 inh – mouse TRPC6 channel inhibition. Q61143. HEK293-TRPC6, membrane potential dye, ACh-evoked depolarization; active compounds read low. B-score at 10 µM. actives 1.1% (n = 310,000). AID 2553;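 active = B-score under library mean minus 3 SD, initial fluorescence not abnormally high, positive integrated signal ratio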;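 also: B-score derived from integrated fluorescence ratio over the kinetic read; more negative B-score means stronger inhibition of depolarization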
# TRPC4 agonist – opens the mouse TRPC4 cation channel; Q9QUQ5; B-score at 10 µM; actives 0.49% (n = 310,000); HEK293 TRPC4beta/mu-opioid, Fluo4 calcium fluorescence; active compounds read high;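 active = B-score above 5 SD of library B-scores, and initial fluorescence ratio not above library mean plus 5 SD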;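 also: positive B-score marks a calcium rise read as TRPC4 activation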
#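 system = HEK293 cells stably co-expressing mouse TRPC4beta and mu-opioid receptor | schedule = Fluo4 dye loading 45 min at room temperature, 110 s recording | measure = B-scored integrated calcium fluorescence ratio | signal = Fluo4 calcium-sensitive dye fluorescence, kinetic, 1 Hz baseline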
# TRPC6 act – mouse TRPC6 channel activation; HEK293-TRPC6 membrane potential dye fluorescence; active compounds read high; Q61143; actives 0.13% (n = 310,000); B-score at 10 µM;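 active = B-score of the integrated fluorescence ratio above library mean plus 3 SD, and starting fluorescence ratio within library mean plus 5 SD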;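 also: higher score means more depolarization so channel activation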
# TRPC4 inh – inhibitors of mouse TRPC4 channel. Q9QUQ5. HEK293 TRPC4beta/mu-opioid, DAMGO-evoked Fluo4 calcium flux; active compounds read low. B-score at 10 µM. actives 0.39% (n = 300,000). AID 2247;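 active = B-score over 3 SD under the library average, no early fluorescence shift, positive overall ratio signal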
#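 Material: HEK293 cells with stable TRPC4beta plus mu-opioid receptor expression / Probe or stimulus: DAMGO in two steps, submaximal then maximal / Compound: single concentration per test compound / Technique: kinetic Fluo4 fluorescence imaging of calcium influx / Read-out: per-well B score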
# TRPC4 PAM – allosteric potentiators of mouse TRPC4 channel | HEK293 TRPC4beta/mu-opioid, DAMGO EC20, Fluo-4 Ca2+ flux; active compounds read high | B-score at 10 µM | actives 0.42% (n = 310,000) | AID 2227;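 active = B-score of calcium response area above 5 SD of library B-scores, with initial fluorescence ratio within 5 SD of library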;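 also: B-score of integrated fluorescence ratio over time as area under calcium response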
# * hit, by the source's call; i = inactive; / = no result shown.
SMILES,TRPC6 inh,TRPC4 agonist,TRPC6 act,TRPC4 inh,TRPC4 PAM
CC1=C(C(=O)OCCNC(=O)c2ccccc2O)C(c2ccccc2[N+](=O)[O-])C(C(=O)OCC2CCCO2)=C(C)N1 (stereo not given),i,i,i,i,i
CC1CCN(CCCCOc2ccccc2-c2ccccc2)CC1,i,i,i,i,i
COC(=O)CSc1nn(-c2ccc(F)cc2)c(=S)s1,i,i,i,-5*,i
O=C(CN1C(=O)C2CC=CCC2C1=O)NCC(=O)Nc1ccc(F)c(F)c1 (stereo not given),i,i,i,i,i
O=c1[nH]c2ccccc2nc1/C=C/c1ccc(Cl)cc1,i,i,i,i,i
O=C(CCN1c2ccccc2Sc2ccccc21)OCc1nnc(-c2ccccc2)o1,i,i,i,i,12*
COCCn1c(SCc2ccc(C)cc2)nc2c1c(=O)[nH]c(=O)n2C,i,i,i,i,i
COc1cc(/C=C2\C(=O)ON=C2c2ccccc2)cc(Cl)c1O,i,i,i,-8*,i
CCCCN1C(=O)C(=O)N(CC(=O)Nc2cc(OCC)c(N3CCOCC3)cc2OCC)C1=O,i,i,i,i,21*
Cc1nc(NCC(c2ccccc2)N(C)C)c2c(C)c(C)sc2n1 (stereo not given),i,267*,i,i,i
CN1CCN(c2ccc(NC(=O)c3ccc(-c4cccc([N+](=O)[O-])c4)o3)cc2)CC1,i,167*,i,i,i
COc1cccc(NC(=S)N2CCCN(Cc3ccc(F)cc3)C2)c1,i,45*,i,i,i
COc1ccccc1CNC(=O)C1CC2Cn3c(nc4cc(C)c(C)cc43)C2N1C (stereo not given),i,i,i,i,i
CCOC(=O)C1(CC2CC2)CCN(Cc2ccc3cccc(F)c3n2)CC1,i,45*,i,-8*,i
CN1CCN(c2nc(-c3cccnc3)nc3scc(-c4ccccc4)c23)CC1,i,64*,i,-7*,i
N#Cc1c(NC(=O)C2CC=CCC2C(=O)O)sc2c1CCCCCC2 (stereo not given),i,i,i,i,i
N#Cc1c(NCCCO)nc(NCc2ccccc2)c2c1CCN(Cc1ccccc1)C2,i,i,i,i,i
COc1cc(OC)c(OC)cc1CCC(C)NCCC(c1ccccc1)c1ccccc1 (stereo not given),i,87*,i,i,i
CCOC(=O)Nc1ccc2c(c1)N(C(=O)CCN1CCN(C)CC1)c1ccccc1S2,i,i,i,i,i
CC(=O)N1c2ccc(S(=O)(=O)NCc3ccco3)cc2CC1C (stereo not given),i,i,i,i,i
NC(=O)c1c(NC(=O)c2ccc(S(=O)(=O)N3CCOCC3)cc2)sc2c1CCCCC2,i,i,i,i,i
COc1cc(C(=O)Nn2cnnc2)ccc1OC(F)F,i,i,i,i,i
Fc1ccc(-n2cc(-c3ccccc3)c3c(N4CCOCC4)ncnc32)cc1,i,i,i,i,15*
OCCC1CN(Cc2nc3ccccc3s2)CCN1CCc1ccccc1 (stereo not given),i,60*,i,i,i
Cc1[nH]c2c(ccc3ccccc32)c1C1C(CCN)C1(C)C (stereo not given),i,70*,i,i,i
SMILES,TRPC6 inh,TRPC4 agonist,TRPC6 act,TRPC4 inh,TRPC4 PAM
O=C(NNS(=O)(=O)c1ccc([N+](=O)[O-])cc1)C(=O)Nc1cccc(C(=O)O)c1,i,i,i,i,i
C/C(=N\NC(=O)c1sccc1-n1cccc1)c1cccs1,i,i,i,i,i
COc1cccc(N2C(=O)C3CCCN3C2c2cccs2)c1 (stereo not given),i,43*,i,i,i
COc1cc([N+](=O)[O-])ccc1-c1ccc(/C=N/NC(=O)c2ccccc2O)o1,i,i,i,i,i
Cc1cc(O)cc(O)c1C=NCc1ccco1,i,i,i,i,i
O=C(OC1CCOC1=O)c1cc(-c2cccs2)nc2ccccc12 (stereo not given),i,i,i,i,i
COc1ccc(C(=O)NNC(=S)NC(=O)C(C)(C)C)cc1,i,225*,i,i,i
COCCCNC(=O)c1cc2c(-c3cccc(OC)c3)nn(C)c2s1,i,i,i,i,i
CSCC(C)N1CCC(Oc2cccc(C(=O)NCc3ccccn3)c2)CC1 (stereo not given),-5.7*,i,i,i,i
O=C(CC(C(=O)O)c1cccc(Cl)c1Cl)c1ccccc1 (stereo not given),i,i,i,i,i
CCNc1oc(-c2cccc3ccccc23)nc1C#N,i,i,i,i,i
N=c1c(C(=O)NCC2CCCO2)cc2c(=O)n3ccccc3nc2n1Cc1ccc(Cl)cc1 (stereo not given),i,i,i,i,29*
CCc1ccc2[nH]c(=O)c(C(c3nnnn3Cc3ccc(OC)cc3)N3CCOCC3)cc2c1 (stereo not given),i,i,i,i,i
COc1cc(S(=O)(=O)N2CCC(N3CCCCC3)CC2)ccc1-n1cnnn1,i,i,i,i,17*
CCOC(=O)C1(CCOc2ccccc2)CCN(Cc2ccc(O)c(Cl)c2)CC1,i,i,i,i,i
Clc1ccc2c(c1)-c1nnc(Br)n1-c1ccccc1S2,i,i,i,-6*,i
CC(C)OC(=O)c1c2nc3ccccc3nc2n2c1[nH]c(=O)c1ccccc12,i,i,i,i,10*
Cc1ccc(N2CC(C(=O)N(C)CC(=O)Nc3ccc(Cl)c(C(F)(F)F)c3)CC2=O)cc1 (stereo not given),i,i,i,i,i
CCCOc1ccc(C(=O)NNC(=S)NC(=O)c2cccs2)cc1,i,175*,i,i,i
COc1cccc(C2=NN(C(=O)c3ccco3)C(c3ccco3)C2)c1 (stereo not given),i,i,i,-6*,i
CN(C)C(CNC(=O)c1cnc(Cl)c(Cl)c1)c1ccccc1 (stereo not given),i,223*,i,i,i
COc1ccc(-c2nn(-c3ccccc3)cc2C(=O)NCC2CCCO2)cc1 (stereo not given),i,49*,i,i,i
Cc1cc(Cl)cc2c1NC(=O)[C@]21[C@@H]2C(=O)N(Cc3ccccc3)C(=O)[C@@H]2[C@@H]2CCCN21,i,50*,i,i,i
Cc1ccc(C)c(N(C(=O)c2snc(C(N)=O)c2N)C(C(=O)NCC2CCCO2)c2ccc(C)o2)c1 (stereo not given),i,i,i,-7*,i
CN(C)C(CNC(=O)c1coc2ccccc2c1=O)c1ccccc1 (stereo not given),i,i,i,i,12*
Cc1ccc(-n2nc3c(c2NC(=O)c2cccs2)CS(=O)(=O)C3)cc1C,i,i,i,i,i
